Reference: ChEMBL document CHEMBL4627246, “Pyroglutamide-Based P2X7 Receptor Antagonists Targeting Inflammatory Bowel Disease” (J Med Chem, 2020)
Calls of active or inactive are those of the source. The rule behind the calls is not given here.

Experiments:
[1] = target: T1, P2X purinoceptor 7 (Homo sapiens) (UniProt Q99572); test: Antagonist activity at P2X7R in human THP1 cells assessed as inhibition of LPS and BzATP-induced ROS production at 10^-6mol/L pretreated with compound followed by LPS/BzATP addition and measured after 6 hrs by kinetic chemiluminescence based fluorometric analysis; format: cell-based; conditions: THP-1
T1 sequence (whole entry): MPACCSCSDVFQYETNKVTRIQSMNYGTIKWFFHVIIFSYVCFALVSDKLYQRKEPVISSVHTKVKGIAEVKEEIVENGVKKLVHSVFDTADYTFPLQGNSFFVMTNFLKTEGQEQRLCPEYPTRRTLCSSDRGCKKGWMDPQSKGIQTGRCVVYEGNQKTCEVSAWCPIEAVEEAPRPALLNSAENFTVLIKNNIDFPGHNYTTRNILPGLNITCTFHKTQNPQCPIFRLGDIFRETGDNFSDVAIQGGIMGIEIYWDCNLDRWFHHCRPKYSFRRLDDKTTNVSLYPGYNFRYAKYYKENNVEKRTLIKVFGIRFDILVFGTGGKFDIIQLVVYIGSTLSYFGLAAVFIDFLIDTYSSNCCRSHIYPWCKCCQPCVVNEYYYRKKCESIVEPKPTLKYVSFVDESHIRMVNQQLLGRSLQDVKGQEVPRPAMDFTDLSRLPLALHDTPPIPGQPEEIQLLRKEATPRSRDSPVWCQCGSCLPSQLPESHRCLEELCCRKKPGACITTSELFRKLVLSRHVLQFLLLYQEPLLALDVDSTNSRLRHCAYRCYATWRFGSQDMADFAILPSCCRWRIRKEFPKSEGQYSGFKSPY
Outline: (§1)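 Differentiated THP-1 macrophages (10^5 cells, RPMI 1640 + 10% FBS) pretreated with antagonist at 10^-6 mol/L before LPS (10 μmol/L) and BzATP (70 μmol/L), 37 °C, 5% CO2; ROS detected as luminol (50 μM)/horseradish peroxidase (50 μg/mL) chemiluminescence on a fluorometer; H2O2 without cells as positive control.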

[2] = target: T1, P2X purinoceptor 7 (Homo sapiens); test: Antagonist activity at P2X7R in human THP1 cells assessed as inhibition of LPS and BzATP-induced mature form of IL-1beta expression in cells supernatant at 10^-6 mol/L pretreated with compound followed by LPS/BzATP addition and measured after 2 to 6 hrs by Western blot analysis; format: cell-based; conditions: THP-1
[3] = target: T1, P2X purinoceptor 7 (Homo sapiens); test: Antagonist activity at P2X7R in human THP1 cells assessed as inhibition of LPS and BzATP-induced mature form of IL-1beta expression in whole cell extract at 10^-6 mol/L pretreated with compound followed by LPS/BzATP addition and measured after 2 to 6 hrs by Western blot analysis; format: cell-based; conditions: THP-1
[4] = target: T1, P2X purinoceptor 7 (Homo sapiens); test: Antagonist activity at P2X7R in human THP1 cells assessed as inhibition of LPS and BzATP-induced ROS production at 10^-6mol/L pretreated with compound followed by LPS/BzATP addition and measured after 5 hrs by kinetic chemiluminescence based fluorometric analysis; format: cell-based; conditions: THP-1; outline: as §1
[5] = target: T1, P2X purinoceptor 7 (Homo sapiens); test: Antagonist activity at P2X7R in human THP1 cells assessed as inhibition of LPS and BzATP-induced cell death at 10^-6 mol/L pretreated with compound followed by LPS/BzATP addition and measured after 4 hrs by sytox green dye based flow cytometry; conditions: THP-1
[6] = target: T1, P2X purinoceptor 7 (Homo sapiens); test: Antagonist activity at P2X7R in human THP1 cells assessed as inhibition of LPS and BzATP-induced ROS production at 10^-6mol/L pretreated with compound followed by LPS/BzATP addition and measured after 4 hrs by kinetic chemiluminescence based fluorometric analysis; format: cell-based; conditions: THP-1; outline: as §1
Mus musculus [7] = test: Antiinflammatory activity against DSS-induced colitis C57BL/6J mouse model assessed as reduction in rectal bleeding at 2.5 mg/kg, ip administered daily and measured for 15 days; format: functional, organism-based
Outline: (§2)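 DSS colitis in WT mice: 3.8% DSS in drinking water days 1–5, then tap water for 10 days; compound 2.5 mg/kg given i.p. daily in 10% DMSO/PBS; cohorts of 10 mice per group, placebo as comparator; weight loss and clinical disease score tracked; colon sections at day 14 stained with H&E and histologically scored; data as mean ± SEM.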

[8] = Drug metabolism in human liver microsomes assessed as metabolite N-[(2,4-dichlorophenyl)methyl]-5-oxo-pyrrolidine-2-carboxamide formation at 0.2 mg/ml incubated for 60 mins by UPLC-MS/MS analysis; format: ADME, Microsome; conditions: 1 h
Outline: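 Human liver microsomes (2 mg protein/mL) pre-activated with alamethicin in 0.1 M Tris-HCl/10 mM MgCl₂ pH 7.4, added to dried residue of 0.2 mg/mL compound solution; cofactors UDPGA 5 mM, NADPH 1.3 mM, G6P 3.3 mM, G6PD 0.5 U/mL. 37 °C, 60 min; stopped with methanol plus internal standards. Supernatant analysed by online-extraction UPLC on C18 with Q-TOF MS, ESI+.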

Mus musculus [9] = test: Antiinflammatory activity against DSS-induced colitis C57BL/6J mouse model assessed as reduction in DAI score at 2.5 mg/kg, ip administered daily and measured for 15 days; format: functional; conditions: 360 h; outline: as §2
Mus musculus [10] = test: Antiinflammatory activity against DSS-induced colitis C57BL/6J mouse model assessed as areas of normal colonic mucosa with straight and larger crypts on muscularis mucosa at 2.5 mg/kg, ip administered daily and measured after day 14 by hematoxylin and eosin staining based microscopic analysis; format: functional, organism-based; outline: as §2
Mus musculus [11] = test: Antiinflammatory activity against DSS-induced colitis C57BL/6J mouse model assessed as decrease in inflammation level in colon at 2.5 mg/kg, ip administered daily and measured after day 14 by hematoxylin and eosin staining based microscopic analysis; format: functional; conditions: 336 h; outline: as §2
Mus musculus [12] = test: Antiinflammatory activity against DSS-induced colitis C57BL/6J mouse model assessed as body weight loss at 2.5 mg/kg, ip administered daily and measured for 15 days relative to placebo-treated control; format: functional; outline: as §2
Mus musculus [13] = test: Antiinflammatory activity against DSS-induced colitis C57BL/6J mouse model assessed as reduction in diarrhea at 2.5 mg/kg, ip administered daily and measured for 15 days; format: functional, organism-based; outline: as §2

SMILES	inhibition [1]	inhibition [2]	inhibition [3]	inhibition [4]	inhibition [5]	inhibition [6]	Activity (Mus musculus [7])	Drug metabolism [8]	inhibition in vivo at 2.5 mg/kg (Mus musculus [9]) [%]	Activity (Mus musculus [10])	inhibition in vivo at 2.5 mg/kg (Mus musculus [11]) [%]	Activity (Mus musculus [12]) [%]	Activity (Mus musculus [13])
O=C(NCc1ccc(Cl)cc1Cl)[C@@H]1CCC(=O)N1c1ccsc1	inactive	Active	Active	Active	Active	Active							
O=C(NCc1ccc(Cl)cc1Cl)[C@@H]1CCC(=O)N1c1cccs1	inactive	Active	Active	Active	Active	Active	Active	Metabolite_Detected	31	Active	42 to 50	50	Active
